In ChEMBL document CHEMBL1142492 (J Med Chem, 2008):

Columns and labels:
[1] = molecular target: Serine/threonine-protein kinase 16 (Homo sapiens) (UniProt O75716); test: Inhibition of STK16 at 3 uM
[2] = molecular target: Serine/threonine-protein kinase 36 (Homo sapiens) (UniProt Q9NRP7); test: Inhibition of STK36 at 3 uM
[3] = molecular target: Glycogen synthase kinase-3 alpha (Homo sapiens) (UniProt P49840); test: Inhibition of GSK3A at 3 uM
[4] = molecular target: Insulin-like growth factor 1 receptor (Homo sapiens) (UniProt P08069); test: Inhibition of IGF1R at 3 uM
[5] = molecular target: Insulin receptor-related protein (Homo sapiens) (UniProt P14616); test: Inhibition of INSRR at 3 uM
[6] = molecular target: Interleukin-1 receptor-associated kinase 3 (Homo sapiens) (UniProt Q9Y616); test: Inhibition of IRAK3 at 3 uM
Interleukin-1 receptor-associated kinase 3 (Homo sapiens), sequence (Q9Y616 whole entry): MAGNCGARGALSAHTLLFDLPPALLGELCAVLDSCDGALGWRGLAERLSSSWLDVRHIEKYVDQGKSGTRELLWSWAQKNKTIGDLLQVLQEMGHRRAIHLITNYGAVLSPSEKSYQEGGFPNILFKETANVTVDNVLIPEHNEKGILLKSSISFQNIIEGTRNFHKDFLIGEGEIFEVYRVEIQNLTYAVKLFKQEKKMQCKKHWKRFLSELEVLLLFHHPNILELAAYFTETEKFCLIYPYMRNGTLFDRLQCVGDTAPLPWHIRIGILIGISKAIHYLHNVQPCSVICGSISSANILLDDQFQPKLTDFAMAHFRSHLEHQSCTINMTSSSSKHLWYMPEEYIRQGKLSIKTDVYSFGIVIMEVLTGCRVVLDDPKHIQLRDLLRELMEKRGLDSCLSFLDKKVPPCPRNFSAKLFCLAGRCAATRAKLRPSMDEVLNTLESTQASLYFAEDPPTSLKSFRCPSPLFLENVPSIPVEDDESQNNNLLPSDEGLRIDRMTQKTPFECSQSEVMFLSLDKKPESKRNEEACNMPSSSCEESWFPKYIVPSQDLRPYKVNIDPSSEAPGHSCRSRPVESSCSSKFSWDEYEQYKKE

[7] = molecular target: MAP kinase-activated protein kinase 5 (Homo sapiens) (UniProt Q8IW41); test: Inhibition of MAPKAPK5 at 3 uM
[8] = molecular target: Dual specificity mitogen-activated protein kinase kinase 4 (Homo sapiens) (UniProt P45985); test: Inhibition of MEK4 at 3 uM
Dual specificity mitogen-activated protein kinase kinase 4 (Homo sapiens), sequence (P45985 whole entry): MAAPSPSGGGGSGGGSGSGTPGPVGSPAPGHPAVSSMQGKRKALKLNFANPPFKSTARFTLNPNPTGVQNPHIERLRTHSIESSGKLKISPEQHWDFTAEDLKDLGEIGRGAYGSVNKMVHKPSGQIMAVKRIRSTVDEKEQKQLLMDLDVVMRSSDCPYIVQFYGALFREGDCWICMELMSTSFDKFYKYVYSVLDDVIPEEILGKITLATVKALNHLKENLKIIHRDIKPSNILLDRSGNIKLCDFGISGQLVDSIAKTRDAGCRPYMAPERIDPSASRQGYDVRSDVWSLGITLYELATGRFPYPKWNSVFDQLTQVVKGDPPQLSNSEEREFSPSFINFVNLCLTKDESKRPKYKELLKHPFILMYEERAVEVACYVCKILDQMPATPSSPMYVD

[9] = molecular target: MAP kinase-interacting serine/threonine-protein kinase 2 (Homo sapiens) (UniProt Q9HBH9); test: Inhibition of MKNK2 at 3 uM
[10] = molecular target: Adenosine receptor A3 (Homo sapiens) (UniProt P0DMS8); test: Inhibition of human adenosine A3 receptor at 3 uM
Summary of the method: (§1)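 Counter-screen binding/enzyme panel at single 3 μM, n=2; results as percent inhibition. Species per target as listed (rat NMDA, GABAA sites; human receptors, transporters; rabbit ACE).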

[11] = molecular target: Cysteinyl leukotriene receptor 1 (Homo sapiens) (UniProt Q9Y271); test: Inhibition of human CysLT1 receptor at 3 uM
Cysteinyl leukotriene receptor 1 (Homo sapiens), sequence (Q9Y271 whole entry): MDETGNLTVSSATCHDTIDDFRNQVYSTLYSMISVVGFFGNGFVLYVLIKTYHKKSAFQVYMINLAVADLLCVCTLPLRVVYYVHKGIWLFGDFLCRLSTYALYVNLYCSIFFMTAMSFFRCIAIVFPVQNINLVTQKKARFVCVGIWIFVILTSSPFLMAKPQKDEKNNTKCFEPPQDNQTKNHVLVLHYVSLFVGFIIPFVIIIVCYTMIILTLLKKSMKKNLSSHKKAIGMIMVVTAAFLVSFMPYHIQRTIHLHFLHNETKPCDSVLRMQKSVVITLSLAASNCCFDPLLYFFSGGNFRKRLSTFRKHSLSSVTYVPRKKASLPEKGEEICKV

[12] = molecular target: Muscarinic acetylcholine receptor M2 (Homo sapiens) (UniProt P08172); test: Inhibition of human muscarinic M2 receptor at 3 uM; summary of the method: as §1
[13] = system: Tyrosine-protein kinase ABL1 (Homo sapiens), P00519 [H396P]; test: Inhibition of ABL1 H396P mutant at 3 uM
[14] = system: Tyrosine-protein kinase ABL1 (Homo sapiens), P00519 [T315I]; test: Inhibition of ABL1 T315I mutant at 3 uM
[15] = molecular target: Cyclin-dependent kinase 7 (Homo sapiens) (UniProt P50613); test: Inhibition of CDK7 at 3 uM
[16] = molecular target: Activin receptor type-1B (Homo sapiens) (UniProt P36896); test: Inhibition of ACVR1B at 3 uM
[17] = molecular target: NUAK family SNF1-like kinase 1 (Homo sapiens) (UniProt O60285); test: Inhibition of ARK5 at 3 uM
NUAK family SNF1-like kinase 1 (Homo sapiens), sequence (O60285 whole entry): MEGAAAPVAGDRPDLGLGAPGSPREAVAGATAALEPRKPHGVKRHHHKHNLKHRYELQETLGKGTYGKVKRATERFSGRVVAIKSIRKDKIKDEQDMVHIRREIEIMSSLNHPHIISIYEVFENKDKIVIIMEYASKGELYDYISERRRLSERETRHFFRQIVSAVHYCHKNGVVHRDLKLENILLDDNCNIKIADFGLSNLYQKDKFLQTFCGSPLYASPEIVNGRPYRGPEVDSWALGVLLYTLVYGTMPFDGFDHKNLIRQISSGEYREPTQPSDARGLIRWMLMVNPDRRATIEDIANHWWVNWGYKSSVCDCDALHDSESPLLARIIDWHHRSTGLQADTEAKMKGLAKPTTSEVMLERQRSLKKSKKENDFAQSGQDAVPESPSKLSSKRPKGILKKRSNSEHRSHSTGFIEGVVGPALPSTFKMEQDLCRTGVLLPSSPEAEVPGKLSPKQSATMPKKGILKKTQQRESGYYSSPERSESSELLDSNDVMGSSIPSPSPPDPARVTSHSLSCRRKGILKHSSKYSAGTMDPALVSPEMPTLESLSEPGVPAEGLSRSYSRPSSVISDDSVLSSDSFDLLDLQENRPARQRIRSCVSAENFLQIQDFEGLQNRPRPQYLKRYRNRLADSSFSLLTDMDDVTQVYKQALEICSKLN

[18] = molecular target: Bone morphogenetic protein receptor type-2 (Homo sapiens) (UniProt Q13873); test: Inhibition of BMPR2 at 3 uM
[19] = molecular target: 5-hydroxytryptamine receptor 2A (Homo sapiens) (UniProt P28223); test: Inhibition of human 5HT2 receptor at 3 uM; summary of the method: as §1
[20] = molecular target: AP2-associated protein kinase 1 (Homo sapiens) (UniProt Q2M2I8); test: Inhibition of AAK1 at 3 uM
AP2-associated protein kinase 1 (Homo sapiens), sequence (Q2M2I8 whole entry, looked up): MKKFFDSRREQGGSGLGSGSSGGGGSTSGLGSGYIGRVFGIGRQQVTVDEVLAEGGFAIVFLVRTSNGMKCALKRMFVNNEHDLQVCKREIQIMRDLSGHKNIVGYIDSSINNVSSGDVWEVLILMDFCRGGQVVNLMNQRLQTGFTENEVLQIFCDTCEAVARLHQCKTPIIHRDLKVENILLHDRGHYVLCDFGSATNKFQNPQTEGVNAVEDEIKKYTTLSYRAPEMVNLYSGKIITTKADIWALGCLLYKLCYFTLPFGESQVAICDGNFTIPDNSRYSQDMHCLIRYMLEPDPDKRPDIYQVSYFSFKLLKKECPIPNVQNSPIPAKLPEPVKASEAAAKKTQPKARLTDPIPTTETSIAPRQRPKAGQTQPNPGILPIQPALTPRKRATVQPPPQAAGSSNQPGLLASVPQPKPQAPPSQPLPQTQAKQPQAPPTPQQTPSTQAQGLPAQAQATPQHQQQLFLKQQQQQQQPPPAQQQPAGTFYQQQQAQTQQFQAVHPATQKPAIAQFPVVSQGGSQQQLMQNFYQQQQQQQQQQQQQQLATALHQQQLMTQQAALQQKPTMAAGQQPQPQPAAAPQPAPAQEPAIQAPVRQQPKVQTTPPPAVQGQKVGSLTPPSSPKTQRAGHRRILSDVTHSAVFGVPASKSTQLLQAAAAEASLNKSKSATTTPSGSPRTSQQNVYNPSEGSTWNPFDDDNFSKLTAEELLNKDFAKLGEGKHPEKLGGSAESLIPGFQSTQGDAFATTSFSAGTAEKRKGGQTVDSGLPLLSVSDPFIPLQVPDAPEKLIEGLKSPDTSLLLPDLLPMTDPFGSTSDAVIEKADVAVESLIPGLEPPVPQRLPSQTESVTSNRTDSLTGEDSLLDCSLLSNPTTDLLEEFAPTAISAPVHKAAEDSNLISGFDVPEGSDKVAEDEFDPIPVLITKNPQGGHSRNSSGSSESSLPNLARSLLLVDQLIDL

[21] = molecular target: Tyrosine-protein kinase CSK (Homo sapiens) (UniProt P41240); test: Inhibition of CSK at 3 uM
Tyrosine-protein kinase CSK (Homo sapiens), sequence (P41240 2-450 limits assumed): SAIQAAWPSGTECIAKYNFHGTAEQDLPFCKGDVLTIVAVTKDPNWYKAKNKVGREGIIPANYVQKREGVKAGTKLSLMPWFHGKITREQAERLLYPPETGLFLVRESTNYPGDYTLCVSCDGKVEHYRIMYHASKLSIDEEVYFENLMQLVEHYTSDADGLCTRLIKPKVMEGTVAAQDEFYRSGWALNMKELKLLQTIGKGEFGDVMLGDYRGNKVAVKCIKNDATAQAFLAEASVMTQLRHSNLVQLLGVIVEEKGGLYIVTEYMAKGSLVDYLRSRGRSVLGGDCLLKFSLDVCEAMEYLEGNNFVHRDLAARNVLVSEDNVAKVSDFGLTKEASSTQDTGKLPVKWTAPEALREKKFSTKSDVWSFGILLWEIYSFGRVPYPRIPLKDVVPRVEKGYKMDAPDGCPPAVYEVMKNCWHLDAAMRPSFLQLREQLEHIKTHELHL

[22] = molecular target: Epithelial discoidin domain-containing receptor 1 (Homo sapiens) (UniProt Q08345); test: Inhibition of DDR1 at 3 uM
Epithelial discoidin domain-containing receptor 1 (Homo sapiens), sequence (Q08345 whole entry, the tested form may be a part): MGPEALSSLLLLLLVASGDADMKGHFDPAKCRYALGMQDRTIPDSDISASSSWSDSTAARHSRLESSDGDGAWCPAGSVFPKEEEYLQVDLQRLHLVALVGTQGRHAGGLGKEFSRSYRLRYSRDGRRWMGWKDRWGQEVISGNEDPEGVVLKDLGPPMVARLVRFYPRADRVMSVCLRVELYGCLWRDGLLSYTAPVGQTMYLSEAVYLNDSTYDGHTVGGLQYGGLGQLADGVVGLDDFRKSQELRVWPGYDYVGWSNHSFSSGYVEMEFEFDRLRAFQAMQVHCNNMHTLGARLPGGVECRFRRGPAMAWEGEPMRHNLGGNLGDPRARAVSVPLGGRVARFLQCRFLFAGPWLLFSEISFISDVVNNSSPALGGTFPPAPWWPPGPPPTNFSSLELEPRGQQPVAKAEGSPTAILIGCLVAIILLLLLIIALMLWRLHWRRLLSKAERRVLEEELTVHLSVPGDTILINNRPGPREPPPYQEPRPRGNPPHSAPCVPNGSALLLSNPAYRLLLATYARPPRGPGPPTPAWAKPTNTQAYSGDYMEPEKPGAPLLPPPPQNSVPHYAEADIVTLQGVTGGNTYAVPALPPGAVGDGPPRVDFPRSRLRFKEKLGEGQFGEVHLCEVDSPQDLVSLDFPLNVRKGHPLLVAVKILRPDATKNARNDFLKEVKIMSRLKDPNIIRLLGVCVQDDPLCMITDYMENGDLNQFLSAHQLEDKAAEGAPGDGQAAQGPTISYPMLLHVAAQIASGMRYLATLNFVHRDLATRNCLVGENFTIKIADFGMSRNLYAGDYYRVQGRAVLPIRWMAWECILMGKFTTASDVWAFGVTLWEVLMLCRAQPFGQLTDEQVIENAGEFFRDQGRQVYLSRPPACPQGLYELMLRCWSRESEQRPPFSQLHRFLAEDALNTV

[23] = molecular target: Mitogen-activated protein kinase kinase kinase 7 (TAK1) (Homo sapiens) (UniProt O43318); test: Inhibition of TAK1 at 3 uM
Mitogen-activated protein kinase kinase kinase 7 (TAK1) (Homo sapiens), sequence (O43318 whole entry, looked up): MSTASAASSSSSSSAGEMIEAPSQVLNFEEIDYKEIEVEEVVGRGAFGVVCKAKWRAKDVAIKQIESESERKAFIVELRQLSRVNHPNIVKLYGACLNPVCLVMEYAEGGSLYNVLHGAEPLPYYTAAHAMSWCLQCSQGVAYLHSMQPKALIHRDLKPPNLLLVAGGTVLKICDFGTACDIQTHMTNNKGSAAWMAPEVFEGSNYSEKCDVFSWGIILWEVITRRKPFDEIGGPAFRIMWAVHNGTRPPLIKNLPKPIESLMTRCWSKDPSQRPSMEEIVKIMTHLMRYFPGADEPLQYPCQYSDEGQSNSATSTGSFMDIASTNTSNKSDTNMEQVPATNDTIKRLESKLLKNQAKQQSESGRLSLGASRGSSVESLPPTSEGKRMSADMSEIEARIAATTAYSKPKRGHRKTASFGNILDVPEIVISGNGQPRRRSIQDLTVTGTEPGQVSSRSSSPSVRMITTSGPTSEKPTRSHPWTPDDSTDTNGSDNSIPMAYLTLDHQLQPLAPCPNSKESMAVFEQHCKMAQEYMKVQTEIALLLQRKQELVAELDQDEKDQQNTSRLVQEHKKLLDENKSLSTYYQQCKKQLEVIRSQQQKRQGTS

Q: For CN(C)CCOc1cc(-c2cn[nH]c2)ccc1NC(=O)C1COc2ccccc2O1 (stereo not drawn) [SR-3677], which inhibition [1] is on record?
A: The inhibition was under 10%.

Q: What about the inhibition [2] of the same compound?
A: Its inhibition is under 10%.

Q: And the inhibition [3]?
A: Its inhibition is under 10%.

Q: And the inhibition [4]?
A: The inhibition was under 10%.

Q: And the inhibition [5]?
A: The inhibition was under 10%.

Q: What about the inhibition [6] of the same compound?
A: The inhibition was under 10%.

Q: And the inhibition [7]?
A: Its inhibition is under 10%.

Q: What about the inhibition [8] of the same compound?
A: Its inhibition is under 10%.

Q: What about the inhibition [9] of the same compound?
A: Its inhibition is under 10%.

Q: And the inhibition [10]?
A: Its inhibition is -4%.

Q: What about the inhibition [11] of the same compound?
A: The inhibition was 0%.

Q: What about the inhibition [12] of the same compound?
A: Its inhibition is 4%.

Q: And the inhibition [13]?
A: The inhibition was under 10%.

Q: And the inhibition [14]?
A: The inhibition was under 10%.

Q: What about the inhibition [15] of the same compound?
A: Its inhibition is under 10%.

Q: And the inhibition [16]?
A: The inhibition was under 10%.

Q: What about the inhibition [17] of the same compound?
A: Its inhibition is under 10%.

Q: What about the inhibition [18] of the same compound?
A: Its inhibition is under 10%.

Q: What about the inhibition [19] of the same compound?
A: The inhibition was 2%.

Q: What about the inhibition [20] of the same compound?
A: Its inhibition is under 10%.

Q: And the inhibition [21]?
A: Its inhibition is under 10%.

Q: What about the inhibition [22] of the same compound?
A: Its inhibition is under 10%.

Q: And the inhibition [23]?
A: The inhibition was under 10%.
